The text below walks through data of ChEMBL document CHEMBL4765490 (J Med Chem, 2021).

A short description of data set [1]: Metabolic stability in human liver microsomes assessed as half life at 100 uM in presence of NADPH by LC-MS/MS analysis. In kind it is ADME, Microsome. In a few lines:
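Stock in DMSO (1 mM) was diluted to a 100 μM working solution in 0.1 M phosphate buffer with 3.3 mM MgCl2. Microsomes (20 mg/mL) were primed with NADPH at 37 °C for 3 min, then dosed with compound. Samples were taken at 0, 5, 10, 15, 30, 45 and 60 min and stopped with cold acetonitrile containing internal standard. Protein was spun out before analysis.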
In general terms: Microsomes from liver hold many membrane-bound enzymes, among them those of drug oxidation.

Data set [2] can be described thus: Inhibition of PKA (unknown origin) incubated for 30 mins using REBtide substrate by ADP-Glo assay. Set-up: species or system Homo sapiens. The gist of the method: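 ADP-Glo reagent was added for 40 min, then detection reagent for 30 min, and luminescence was read. Three experiments in duplicate; curves fitted as for GRK.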
A general note: In ADP-Glo the light output rises with the ADP produced.

Data set [3] deals with T1, G protein-coupled receptor kinase 5 (Homo sapiens, UniProt P34947). Nature of the data set: Inhibition of human GRK5 using porcine brain tubulin as substrate incubated for 3 to 5 mins by [gamma32P]ATP based radiometric assay.
Target sequence in this assay (P34947 whole entry): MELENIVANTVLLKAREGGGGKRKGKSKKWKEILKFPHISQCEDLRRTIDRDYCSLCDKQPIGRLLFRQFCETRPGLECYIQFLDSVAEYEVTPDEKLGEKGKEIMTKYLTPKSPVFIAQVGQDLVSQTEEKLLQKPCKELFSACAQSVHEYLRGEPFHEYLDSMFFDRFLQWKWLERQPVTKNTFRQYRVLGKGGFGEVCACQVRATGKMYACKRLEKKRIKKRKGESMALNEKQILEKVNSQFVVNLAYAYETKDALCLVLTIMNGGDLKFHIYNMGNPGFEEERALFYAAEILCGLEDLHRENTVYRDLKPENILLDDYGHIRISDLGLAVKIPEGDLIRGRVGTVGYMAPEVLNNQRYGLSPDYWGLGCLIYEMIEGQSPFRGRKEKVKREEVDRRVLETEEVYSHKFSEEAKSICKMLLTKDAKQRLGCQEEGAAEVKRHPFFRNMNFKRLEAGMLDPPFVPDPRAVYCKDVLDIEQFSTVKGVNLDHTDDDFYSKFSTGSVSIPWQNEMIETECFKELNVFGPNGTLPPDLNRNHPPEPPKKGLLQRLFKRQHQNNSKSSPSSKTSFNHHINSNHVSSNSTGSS
Data set [4] deals with G protein-coupled receptor kinase 6 (Homo sapiens) (UniProt P43250). The data set can be described thus: Inhibition of GRK6 (unknown origin) at 1 uM relative to control.
G protein-coupled receptor kinase 6 (Homo sapiens), sequence (P43250 whole entry, looked up): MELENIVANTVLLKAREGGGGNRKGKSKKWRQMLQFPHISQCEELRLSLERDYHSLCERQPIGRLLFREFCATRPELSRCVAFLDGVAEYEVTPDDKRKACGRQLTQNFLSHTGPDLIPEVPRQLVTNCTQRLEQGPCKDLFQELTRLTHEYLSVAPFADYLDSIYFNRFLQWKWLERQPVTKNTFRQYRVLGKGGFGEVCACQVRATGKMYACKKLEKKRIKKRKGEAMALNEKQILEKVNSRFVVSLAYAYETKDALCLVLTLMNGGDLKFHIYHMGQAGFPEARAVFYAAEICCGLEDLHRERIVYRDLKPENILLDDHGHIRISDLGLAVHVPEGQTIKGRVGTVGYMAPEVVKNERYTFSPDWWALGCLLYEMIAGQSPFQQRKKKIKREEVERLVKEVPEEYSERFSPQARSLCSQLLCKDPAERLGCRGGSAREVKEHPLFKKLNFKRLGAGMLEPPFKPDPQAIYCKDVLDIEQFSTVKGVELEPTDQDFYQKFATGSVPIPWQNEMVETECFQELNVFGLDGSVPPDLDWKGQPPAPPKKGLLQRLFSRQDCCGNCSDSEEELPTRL
A short description of data set [5]: Thermodynamic solubility of compound in phosphate buffer at 6 pH by shake flask method. As to conditions: pH 6, read-out: Therm_solubility. In kind it is physicochemical.
The target in data set [6] is T2, Beta-adrenergic receptor kinase 1 (Bos taurus, UniProt P21146).
T2 sequence (P21146 whole entry): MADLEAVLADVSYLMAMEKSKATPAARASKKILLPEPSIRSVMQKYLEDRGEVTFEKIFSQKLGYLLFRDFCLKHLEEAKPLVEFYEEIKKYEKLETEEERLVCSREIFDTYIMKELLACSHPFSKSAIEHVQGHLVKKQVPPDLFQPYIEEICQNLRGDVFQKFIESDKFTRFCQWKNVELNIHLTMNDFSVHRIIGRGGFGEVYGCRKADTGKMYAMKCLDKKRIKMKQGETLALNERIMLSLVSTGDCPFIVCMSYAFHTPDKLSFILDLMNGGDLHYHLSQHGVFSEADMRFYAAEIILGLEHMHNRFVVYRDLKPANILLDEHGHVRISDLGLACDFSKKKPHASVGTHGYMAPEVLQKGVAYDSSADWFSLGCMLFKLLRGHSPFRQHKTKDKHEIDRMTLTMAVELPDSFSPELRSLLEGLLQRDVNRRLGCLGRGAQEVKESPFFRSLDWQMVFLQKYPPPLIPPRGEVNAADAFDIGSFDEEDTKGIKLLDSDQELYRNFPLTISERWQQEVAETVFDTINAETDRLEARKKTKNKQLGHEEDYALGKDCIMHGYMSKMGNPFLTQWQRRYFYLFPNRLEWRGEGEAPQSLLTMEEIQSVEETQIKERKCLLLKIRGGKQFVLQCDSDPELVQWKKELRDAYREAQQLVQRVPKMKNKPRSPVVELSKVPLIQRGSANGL
Nature of the data set: Inhibition of bovine GRK2 using porcine brain tubulin as substrate incubated for 3 to 5 mins by [gamma32P]ATP based radiometric assay.

Data set [7] addresses T1, G protein-coupled receptor kinase 5. Nature of the data set: Covalent inhibition of GRK5 (unknown origin) using porcine brain tubulin as substrate by [gamma32P]ATP based radiometric assay.
Target sequence in this assay (P34947 whole entry): as the sequence (P34947 whole entry) above
Data set [8] has as its target T3, G protein-coupled receptor kinase 3 (Homo sapiens) (UniProt P35626).
T3 sequence (whole entry): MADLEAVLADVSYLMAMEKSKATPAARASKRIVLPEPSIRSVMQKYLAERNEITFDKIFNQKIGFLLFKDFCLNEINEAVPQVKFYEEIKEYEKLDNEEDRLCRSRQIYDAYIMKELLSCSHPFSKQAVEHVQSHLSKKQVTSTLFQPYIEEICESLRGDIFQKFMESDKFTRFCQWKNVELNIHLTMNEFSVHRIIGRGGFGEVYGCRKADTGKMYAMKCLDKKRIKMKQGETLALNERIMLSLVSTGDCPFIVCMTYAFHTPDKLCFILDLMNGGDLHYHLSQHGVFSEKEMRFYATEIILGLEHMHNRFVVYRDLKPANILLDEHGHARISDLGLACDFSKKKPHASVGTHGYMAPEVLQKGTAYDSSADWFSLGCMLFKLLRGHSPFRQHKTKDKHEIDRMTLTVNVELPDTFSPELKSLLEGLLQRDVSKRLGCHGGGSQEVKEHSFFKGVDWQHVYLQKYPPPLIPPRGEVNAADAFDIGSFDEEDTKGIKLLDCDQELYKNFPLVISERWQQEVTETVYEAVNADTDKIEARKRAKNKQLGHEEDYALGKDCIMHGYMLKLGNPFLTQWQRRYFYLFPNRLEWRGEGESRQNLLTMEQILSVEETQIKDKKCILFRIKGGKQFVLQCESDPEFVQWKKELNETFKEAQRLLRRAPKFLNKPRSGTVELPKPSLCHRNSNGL
Nature of the data set: Inhibition of GRK3 (unknown origin) at 1 uM relative to control. As to conditions: time 3-5 min.

Data set [9] deals with T1, G protein-coupled receptor kinase 5.
Target sequence in this assay (P34947 whole entry, looked up): as the sequence (P34947 whole entry) above

Turning to `Cc1[nH]c(/C=C2\C(=O)Nc3ccc(C(=O)N[C@H](C)c4ccccc4)cc32)c(C)c1NC(=O)CCl` (mixture of isomers), the t1/2 in [1] was determined as 13.3 min. Besides, the IC50 (commonly the midpoint of a concentration-inhibition curve) in [2] is over 250 µM.

`C=CCCNC(=O)c1c(C)[nH]c(/C=C2\C(=O)Nc3ccc(C(=O)N[C@H](C)c4ccccc4)cc32)c1C` (mixture of isomers) gave an IC50 in data set [3] of 1.94 µM.

For the compound `C#CCNC(=O)c1c(C)[nH]c(/C=C2\C(=O)Nc3ccc(C(=O)N[C@H](C)c4ccccc4)cc32)c1C`, the inhibition – broadly, how much of the control response was suppressed – in data set [4] amounted to 94%.

Consider `CCN(CC)CCNC(=O)c1c(C)[nH]c(/C=C2\C(=O)Nc3ccc(F)cc32)c1C` (mixture of isomers) [SUNITINIB], for which, in data set [5], the solubility thermodynamic turned out to be 350 µg/mL.

Compound `CCN(CC)CCNC(=O)c1c(C)[nH]c(/C=C2\C(=O)Nc3ccc(C(=O)N[C@H](C)c4ccccc4)cc32)c1C` displayed an IC50 in [2] of over 250 µM.

In the case of `C#CCCNC(=O)c1c(C)[nH]c(/C=C2\C(=O)Nc3ccc(C(=O)N[C@H](C)c4ccccc4)cc32)c1C` (mixture of isomers), the results for the IC50 in [6] and in [2] were 130 µM and over 250 µM, respectively.

Compound `C=CCNC(=O)c1c(C)[nH]c(/C=C2\C(=O)Nc3ccc(C(=O)N[C@H](C)c4ccccc4)cc32)c1C` yielded an IC50 in [2] of over 250 µM.

`Cc1[nH]c(/C=C2\C(=O)Nc3ccc(C(=O)N[C@H](C)c4ccccc4)cc32)c(C)c1NC(=O)CBr` (mixture of isomers) showed a Ki in data set [7] of 0.11 µM. Moreover, the Ratio IC50 in the data set listed under Homo sapiens was found to be 5. For the same compound, the results for the inhibition in [8] and in data set [4] were 21% and 97%, respectively. This compound also returned an IC50 in data set [2] of over 250 µM. Further, the Kinact in [9] is over 1 min⁻¹.

Turning to `Cc1[nH]c(/C=C2\C(=O)Nc3ccc(C(=O)N[C@H](C)c4ccccc4)cc32)c(C)c1NC(=O)C(O)CCl` (some centres undefined), in data set [2], the 50% inhibitory concentration (IC50) is over 250 µM.

`CC1=C(C(=O)Nc2ccc3[nH]ncc3c2)C(c2ccc(F)c(C(=O)NCc3ccccn3)c2)NC(=O)N1` (centres undefined): in data set [2], the IC50 was over 250 µM.

Consider `Cc1[nH]c(/C=C2\C(=O)Nc3ccc(C(=O)N[C@H](C)c4ccccc4)cc32)c(C)c1NC(=O)/C(C#N)=C/C(C)(C)C`, for which, in data set [2], the IC50 is over 250 µM.

Compound `Fc1ccc([C@@H]2CCNC[C@H]2COc2ccc3c(c2)OCO3)cc1` [PAROXETINE] came in with an IC50 in data set [2] of 850 µM.
